# Shown are actives, neighbours in structure and some others; about 2.7% of the full set was active somewhere.
# V1aR counter = agonists of human V1a receptor, primary screen, counter-screen for OXTR agonist project, fluorescence, CHO-V1R cells. 320,000 compounds, 0.25% hits. activation, % at 3 µM. Vasopressin V1a receptor (Homo sapiens), P37288. Fluo-8 calcium fluorescence, agonist mode; 0% DMSO, 100% 3 nM vasopressin;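 active means activation above the mean activation of all tested compounds plus 3 SD, per screening run, cut at about 20% in these data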;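 further: signal is peak over basal fluorescence ratio across a 100 second FLIPR read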
# Target sequence (P37288 whole entry, looked up): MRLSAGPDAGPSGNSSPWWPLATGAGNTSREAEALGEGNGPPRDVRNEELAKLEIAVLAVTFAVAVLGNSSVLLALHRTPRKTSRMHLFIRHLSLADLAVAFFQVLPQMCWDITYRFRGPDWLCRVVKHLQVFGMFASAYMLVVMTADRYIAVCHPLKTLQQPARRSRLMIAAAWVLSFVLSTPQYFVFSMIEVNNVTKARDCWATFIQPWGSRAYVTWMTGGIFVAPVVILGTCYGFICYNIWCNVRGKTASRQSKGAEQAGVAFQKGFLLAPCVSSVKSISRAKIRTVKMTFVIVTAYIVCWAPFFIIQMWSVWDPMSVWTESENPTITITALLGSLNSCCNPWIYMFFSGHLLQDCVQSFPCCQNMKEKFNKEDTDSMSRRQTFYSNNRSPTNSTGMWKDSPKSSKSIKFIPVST
# OX1R antag-1 = antagonists of human orexin 1 receptor (OX1R). 330,000 compounds, 1.8% hits. inhibition, % at 6.6 µM. AID 485270, 2010. OX1R-expressing cells, FRET antagonist read-out; in the data active means inhibition mostly above about 38%, no sharp cut-off; inactive means mostly below about 40%;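 further: 0% = agonist challenge alone and 100% = reference antagonist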
# OXTR ag = human OXTR agonists, primary screen, fluorescence, CHO-OTR cells, Fluo-8 calcium | Oxytocin receptor (Homo sapiens), P30559 | Fluo-8 calcium fluorescence; normalized: DMSO 0%, oxytocin 100% | activation, % at 3 µM | 320,000 compounds, 0.32% hits;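 active means activation above the mean of all tested compounds plus 3 SD, cutoff set per screening run, cut at about 20% in these data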;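 further: peak over basal fluorescence ratio from a 100 s FLIPR kinetic read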
# OX1R antag-2 = OX1R (HCRTR1) antagonists, primary screen, fluorescence, CHO/OX1R cells, Fluo-8 calcium, orexin A. Orexin/Hypocretin receptor type 1 (Homo sapiens), O43613. AID 434989, 2010. inhibition, % at 5 µM. Fluo-8 calcium fluorescence. 330,000 compounds, 0.43% hits;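 active means inhibition above its plate's threshold, mean inhibition of all tested compounds on the plate plus 3 SD, cut at about 37% in these data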;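 further: 0% = orexin A challenge wells and 100% = SB-334867-A antagonist wells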
# CHO parental Ca = ATP-evoked calcium signal inhibitors, parental CHO, primary screen, counter-screen for OX1R antagonist project, cell-based, fluorescence, Fluo-8 calcium dye; parental CHO-K1, ATP-induced calcium, Fluo-8 fluorescence; inhibition, % at 5.6 µM; 330,000 compounds, 0.63% hits;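 active means inhibition above that plate's mean sample inhibition plus 3 SD, cut at about 26% in these data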;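 further: 0% = ATP-challenged DMSO wells and 100% = DMSO wells without ATP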
#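 test system = CHO parental line | reagent = ATP stimulus | measured by = intracellular calcium via Fluo-8 no-wash fluorescent dye | control set = ATP and no-ATP DMSO wells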
# OXTR potentiator = human OXTR potentiators, primary screen, fluorescence, CHO-OTR cells, Fluo-8 calcium | Oxytocin receptor (Homo sapiens), P30559 | Fluo-8 calcium fluorescence, potentiator mode; 0% = oxytocin EC15, 100% = EC100 | activation, % at 3 µM | 320,000 compounds, 0.061% hits;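 active means activation above that plate's cutoff, the mean activation of tested compounds plus 3 SD, cut at about 6.6% in these data, passing the limit was not always enough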;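 further: 100% uses oxytocin at 75 nM as the full agonist control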
#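 System: human OTR in CHO cells / Also added: sub-maximal oxytocin, roughly EC15 / Control set: EC15 oxytocin low, 75 nM oxytocin high / Schedule: 6 min compound pre-incubation at room temperature, 100 s kinetic read / Compound: single-point 3.0 µM / Replication: singlicate / Technique: Fluo-8 calcium dye fluorescence / Read-out basis: % activation of max/min ratio relative to oxytocin controls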
# * hit, by the source's call; . = no result given.
SMILES,V1aR counter,OX1R antag-1,OXTR ag,OX1R antag-2,CHO parental Ca,OXTR potentiator
O=C(Cn1cnc(S(=O)(=O)N2CCCC2)c1)Nc1cccc(F)c1,0,6,0,-11,10,-5
CC(C)c1nc2cc(C(=O)N(C)Cc3ccc(F)cc3)ccc2o1,0,-3,-1,-8,-5,-1
COc1ccc(NS(=O)(=O)c2c(C)cc(C)cc2C)cn1,2,15,0,-23,-14,-11
CCN(CC)CCCNC(=S)N1CCC(c2nc3ccccc3[nH]2)CC1,1,1,1,-7,-7,2
CCOC(=O)CNC(=O)CSc1ncnc2c1cnn2-c1ccc(Cl)cc1,2,18,3,-19,-4,-4
CN(C)S(=O)(=O)c1ccc(Cl)c(NC(=O)CN2CCN(Cc3ccc4c(c3)OCO4)CC2)c1,7,8,1,-34,-13,-1
CC(C)(C)OC(=O)C[C@@H]1C/C=C\C[C@@H](CC(=O)N[C@@H](CO)Cc2ccccc2)C(=O)N2CCC[C@@H]2COC1=O,0,9,-1,-24,-22,-2
CCOC(=O)Nc1nc(C)c(C(=O)c2ccc(Cl)cc2)s1,0,10,-2,1,-16,-2
CCOC(=O)C1CCN(S(=O)(=O)c2c[nH]c(=O)[nH]c2=O)CC1,3,19,1,1,-12,-1
COc1ccc(S(=O)(=O)N2CCOC2CNC(=O)C(=O)NCCc2c[nH]c3ccccc23)cc1C (stereo unspecified),10,55*,11,5,-1,-6
CCn1c2ccccc2c2cc(NC(=O)COc3ccccc3)ccc21,0,65*,-2,-20,-35,-2
COc1ccc(NC(=O)CCc2nnc3ccc(N4CCN(c5cccc(OC)c5)CC4)nn23)cc1,0,9,4,-14,-23,-12
O=C(O)c1oc2ccccc2c1CSc1ccc(Cl)cc1,0,63*,-1,-11,1,-23
COc1ccc(-n2c(C)cc(C(=O)COC(=O)Cn3cnc4ccccc43)c2C)cc1,11,32,13,18,34*,-10
CCN(CC)C(=S)SC1CCCCN(C(=O)c2ccc(F)cc2)C1=O (stereo unspecified),-1,13,-1,-44,-23,-7
C=CC[C@@H](Cc1ccc(F)cc1)C(=O)OC[C@@H]1CCCN1C(=O)[C@H](CC=C)CC(=O)N[C@H](CO)Cc1ccccc1,6,64*,-1,101*,34,-8
NC(=O)c1c(NC(=O)c2ccc([N+](=O)[O-])o2)sc2c1CCCC2,3,13,0,1,1,-6
O=[N+]([O-])c1ccc(N2CCOCC2)cn1,0,40*,1,-16,-3,-2
CN(C)S(=O)(=O)c1cccc(NC(=O)CSc2ncnc3ccccc23)c1,10,24,16,2,29*,-10
CN(C(=O)c1cc2c(=O)n3ccccc3nc2n1C)C1CCCCC1,0,21,0,-13,-4,-3
CCOC(=O)c1c(-c2ccc(Cl)cc2)csc1NC(=O)CNCc1ccco1,3,35,0,-24,-23,-8
CC1CCCCN1C(=O)COC(=O)C1CCN(S(=O)(=O)c2ccc(Cl)c(C(F)(F)F)c2)CC1 (stereo unspecified),0,5,0,-32,-17,-2
CNCCNC[C@H](Cc1cccc2ccccc12)NCCc1ccccc1,2,16,2,-15,-13,-1
CC(=O)c1ccc(Sc2nnc(C)s2)c([N+](=O)[O-])c1,1,63*,1,-4,-3,0
COc1n[nH]c(C(=O)Nc2cc(Cl)ccc2Cl)c1[N+](=O)[O-],4,26,-2,-1,-18,-3
SMILES,V1aR counter,OX1R antag-1,OXTR ag,OX1R antag-2,CHO parental Ca,OXTR potentiator
COc1ccc(NC(=O)CSc2cn[nH]n2)cc1OC,1,13,2,-23,-5,-1
Cc1c(Br)ccc(NC(=O)Cn2nc(-c3cccs3)ccc2=O)c1C,3,55*,1,0,-22,-13
O=C(C[n+]1ccc(/C=N/O)cc1)N(Cc1ccccc1)Cc1ccccc1,1,53*,1,0,-3,-12
CCn1cc(/C=N/N=C2\CCC3C4CCc5cc(O)ccc5C4CC[C@]23C)c(C)n1 (stereo partly specified),10,53,12,30,38*,-22
COc1ccc(-c2cc(C3CCN(c4ccc(C(C)=O)cc4[N+](=O)[O-])CC3)[nH]n2)cc1,10,36,13,25,50*,-12
Cc1ccc(C(=O)NCC2CCCN2S(=O)(=O)c2ccc(C)cc2)cc1 (stereo unspecified),-1,24,-2,-2,-22,-8
Cc1cc(N2O[C@]34C=C[C@]25C[C@@H](O)CC[C@]5(C)C3CC[C@]2(C)[C@@H]([C@H](C)/C=C/[C@H](C)C(C)C)CC[C@H]24)no1 (stereo partly specified),.,1,.,-22,-10,.
O=C(Nc1ccc2[nH]c(=O)[nH]c2c1)c1c(F)c(F)c(F)c(F)c1F,1,4,1,-5,9,-14
CCOCCCn1c(=N)c(C(=O)NCc2ccc3c(c2)OCO3)cc2c(=O)n3cccc(C)c3nc21,-1,42*,-1,-28,-24,-9
CC(=O)N(C1=C(N)C(=O)c2ccccc2C1=O)C(C)C,2,48*,1,-6,-3,-14
CCOc1ccccc1N1C(=O)CN(Cc2ccc(OC)c(OC)c2)C1=S,4,56*,0,-16,-28,-13
CCOC(=O)c1cc2c(=O)n3cccc(C)c3nc2n(CC(C)C)c1=NC(=O)c1ccco1,1,54*,-1,-21,-15,2
C=CCOn1c(=O)c(-c2ccc(OC)c(OC)c2)[n+]([O-])c2ccccc21,-1,61*,0,-33,-7,-1
Cc1c(Cl)cccc1NC(=S)NCCC(c1ccccc1)c1ccccc1,1,28,1,-8,1,-15
CCN(CC)c1ccc2c(c1)CCCN2,2,85*,0,-22,-4,-9
Cc1cc2c(cc1C)NC(CC(=O)NCc1ccccc1)C(=O)N2 (stereo unspecified),0,35*,0,2,-14,-6
Cc1cc(NC(=O)c2cc([N+](=O)[O-])cc([N+](=O)[O-])c2)no1,0,57*,0,-22,-9,4
Nc1ccc2nc3c(=O)n(CCc4ccccc4)c(=O)[nH]c3nc2c1,69*,19,96*,42*,36*,-22

# Screening results: PubChem BioAssay, The Scripps Research Institute Molecular Screening Center
